Results taken from article PMC7059553 (Science translational medicine, 2018).
Like-named read-outs stand apart in the source and are kept apart here.

Tests used:
[1] = test system: SCID mice; assay: Single dose escalation toxicity study; settings: mouse, in vivo, iv
[2] = test system: FaDu cells; assay: Cellular H2O2 production, Amplex red assay; type: cell-based, human
Summary of the method: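 FaDu cells were grown at 37 °C, 5% CO2 in medium with 10% FBS, 2 mM L-glutamine and 100 μg/mL penicillin/streptomycin. Tests used medium with 10% FBS plus 25 nM sodium selenite. Compound was given in DMSO (0.01% final) across a concentration range or over a time course. H2O2 was read by Amplex red. Runs were in triplicate, shown as mean ± SEM.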

[3] = test system: A549 lung carcinoma cells and MEFs; type: cell-based, human, mouse; settings: for sensitivity of MEFs with the Txnrd1 gene deleted: Txnrd1 -/- vs Txnrd1 fl/fl MEFs
[4] = molecular target: T1, TXNRD1 (Rattus norvegicus, UniProt O89049); assay: SecTRAP activity; type: biochemical
T1 sequence (O89049 1-499): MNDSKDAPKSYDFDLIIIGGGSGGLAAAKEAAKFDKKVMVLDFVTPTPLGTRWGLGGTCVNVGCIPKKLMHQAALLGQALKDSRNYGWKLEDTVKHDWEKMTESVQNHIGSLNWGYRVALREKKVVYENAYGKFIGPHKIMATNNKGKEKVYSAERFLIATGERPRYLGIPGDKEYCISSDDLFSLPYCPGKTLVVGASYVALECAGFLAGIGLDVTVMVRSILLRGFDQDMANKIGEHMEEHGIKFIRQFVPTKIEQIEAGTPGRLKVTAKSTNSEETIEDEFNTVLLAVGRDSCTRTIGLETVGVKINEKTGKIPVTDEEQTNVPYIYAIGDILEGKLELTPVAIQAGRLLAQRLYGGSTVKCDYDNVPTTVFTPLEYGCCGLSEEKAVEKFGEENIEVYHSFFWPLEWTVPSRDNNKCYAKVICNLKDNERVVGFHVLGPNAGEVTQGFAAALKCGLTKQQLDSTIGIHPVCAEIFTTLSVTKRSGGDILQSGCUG

[5] = test system: JNK and p38 phosphorylation in FaDu cells; assay: Western blot of JNK and p38 phosphorylation; type: cell-based, human; settings: FaDu cells treated for 6 hours
[6] = molecular target: T1, TXNRD1; assay: Reversibility of TXNRD1 inhibition; type: biochemical
[7] = test system: HCT116 cells; assay: Cytotoxicity in HCT116 subclones with altered p53 status or BCL-2 overexpression; type: cell-based, human; settings: subclones of HCT116 cells
[8] = test system: human TXNRD1 versus human TXNRD2; assay: Inhibition of human TXNRD1 versus human TXNRD2 with DTNB as substrate; type: biochemical; settings: human recombinant enzymes
Summary of the method: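 Human recombinant TXNRD1 and TXNRD2 were assayed with DTNB as substrate, with activity read by absorbance change. TXNRD1 buffer was 50 mM Tris pH 7.5, 2 mM EDTA and 0.1 mg/mL BSA. Compounds were in DMSO. Results were normalized to DMSO and no-enzyme controls. Triplicates, mean ± SEM.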

[9] = molecular target: T2, GPX1 (Homo sapiens, UniProt P07203); assay: GPX1 inhibition; type: biochemical
T2 sequence (P07203 1-203): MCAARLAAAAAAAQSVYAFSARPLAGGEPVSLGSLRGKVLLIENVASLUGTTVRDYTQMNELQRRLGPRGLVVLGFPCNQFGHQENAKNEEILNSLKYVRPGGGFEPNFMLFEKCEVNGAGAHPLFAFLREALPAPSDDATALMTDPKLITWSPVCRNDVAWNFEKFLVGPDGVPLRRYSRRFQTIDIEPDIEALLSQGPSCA

[10] = molecular target: T1, TXNRD1; type: binding
[11] = test system: FaDu cell xenografts in SCID mice; assay: [18F]-FDG PET study of FaDu xenografts; type: in vivo, mouse; settings: 5 mg/kg i.p. once daily
Summary of the method: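 Male SCID mice carried FaDu xenografts (1×10^6 cells); baseline scan at day 11, with food removed. Isoflurane anaesthesia on a 37 °C pad. [18F]-FDG i.v., 60-min 3D acquisition. Treatment was i.p. once daily (n=8) or vehicle (n=9), rescanned on day 3. SUVmean was taken over ROIs ≥1.8×10^5 Bq/mL, and day 3 was compared with day 0 by paired t-test.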

[12] = test system: PyMT-MMTV mice mammary tumors; assay: PyMT-MMTV tumor low frequency dosing study; type: in vivo; settings: for tumor growth in PyMT-MMTV mice: three weeks; for tumor volumes compared to vehicle controls: mice surviving 20–22 days, p<0.05
[13] = test system: primary human fibroblasts, primary keratinocytes, CCD841 colon epithelial cells; type: cell-based
[14] = test system: FaDu cells; type: cell-based, human
[15] = test system: HCT116 cells; assay: Mitochondrial respiration, Seahorse assay; type: cell-based, human
[16] = test system: MDA-MB-231 xenografts in athymic mice; assay: MDA-MB-231 orthotopic xenograft efficacy study; type: in vivo; settings: for MDA-MB-231 xenograft tumor growth: 22 days, p<0.0001 vs vehicle
[17] = test system: FaDu cell xenografts in SCID mice; assay: Repeated dose study in FaDu xenograft-bearing mice; type: in vivo; settings: twice a day i.v., 10 mg/kg TRi-1, 15 mg/kg TRi-2 or 10 mg/kg auranofin; for FaDu xenograft tumor growth: four days
[18] = Liver microsome stability; type: in vitro ADME
[19] = test system: cellular TXNRD activity in FaDu cells; assay: Cellular TXNRD activity, insulin-endpoint assay; type: cell-based, human; settings: 3 hours of compound exposure
[20] = test system: FaDu cells; assay: Cellular GSH concentrations; type: cell-based, human; settings: 6 hours at 10×IC50
[21] = test system: FaDu cells; assay: Cytotoxicity towards FaDu cells, 72 hours; type: cell-based, human; settings: 72 hours of incubation
Summary of the method: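 Viability of FaDu cells after 72 h with test compound, in medium with 10% FBS and 25 nM sodium selenite, at 37 °C and 5% CO2. DMSO vehicle at 0.01% final. Run in triplicate and reported as mean ± SEM.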

[22] = test system: FaDu cells; type: cell-based, human; remark: listed apart in the source
[23] = test system: human cancer cell lines; type: cell-based
[24] = test system: NCI-60 cell panel; settings: read-out: average growth inhibition to 50% (GI50); average over NCI-60 cell panel, screened previously; ref https://dtp.cancer.gov, NSC351105 (TRi-2) and NSC321521 (auranofin); cited from earlier work
[25] = i.p. twice a week, TRi-1 5 mg/kg, auranofin 10 mg/kg
[26] = HCT116 cells, 30-minute or 5-hour exposure

| SMILES | cellular H2O2 production [2] | cytotoxicity towards MEF cells versus A549 cells [3] | sensitivity of MEFs with the Txnrd1 gene deleted [3] | JNK and p38 phosphorylation [5] | resistance upon altered p53 status or BCL-2 overexpression [7] | less efficient in inhibiting GPX1 than TXNRD1 [9] | thermal stability of NADPH-reduced TXNRD1 upon incubation with compound [10] | tumor growth in PyMT-MMTV mice [12, 25] | tumor volumes compared to vehicle controls [12] | potency against non-cancerous cells compared to cancer cell lines [13] | effect of GSH depletion with BSO on cytotoxicity [14] | ATP-coupled basal respiration [15, 26] | toxicity and mouse weight in repeated dose study [17] | FaDu xenograft tumor growth [17] | metabolism in liver microsomes [18] | effect on cellular GSH concentrations [20] | also measured |
| --- | --- | --- | --- | --- | --- | --- | --- | --- | --- | --- | --- | --- | --- | --- | --- | --- | --- |
| COc1ccc([N+](=O)[O-])c(S(=O)(=O)c2ccc(Cl)cc2)n1 [TRi-1] | increased cellular H2O2 production | preferentially toxic towards the A549 cells | additional resistance | efficiently activated JNK and p38 phosphorylation | no apparent resistance | over 1000 fold | stability was increased | impaired tumor growth | significantly smaller compared to the vehicle controls | reduced potency | enhanced the cytotoxicity | lacked effects on basal respiration | no signs of overt toxicity or changes in mouse weight | decreased tumor growth compared to vehicle controls within four days | rather rapid metabolism | no effect on cellular GSH concentrations | highest administrable dose tolerated without overt signs of toxicity [1]: 10 mg/kg; SecTRAP formation (NADPH-dependent redox cycling with juglone) ([4]; after inhibition of normal TXNRD1 activity and desalting): maintained substantial NADPH-dependent redox cycling with juglone; mode of TXNRD1 inhibition ([6]; with or without NADPH, before and after desalting): irreversibly inhibit TXNRD1 in an NADPH-dependent manner; specificity for TXNRD1 compared to inhibition of TXNRD2 [8]: 5- to 10 fold; activated caspase-3 staining in excised xenografts ([11]; between days three and four): increased staining for activated caspase-3; [18F]-FDG uptake in viable parts of the tumors ([11]; day 3 vs day 0): markedly decreased; maximal respiratory capacity [15, 26]: little effect on maximal respiratory capacity; MDA-MB-231 xenograft tumor growth ([16]; 10 mg/kg i.p.): significantly decreased compared to the vehicle controls; complete tumor regression ([16]; 10 mg/kg i.p., n=12): one tumor in the TRi-1 i.p. group completely regressing; systemic toxicity in MDA-MB-231 xenograft study ([16]; 10 mg/kg i.v. or i.p.): no signs of overt systemic toxicity; MDA-MB-231 xenograft tumor growth ([16]; 10 mg/kg i.v.): significantly decreased compared to the vehicle controls; inhibition of cellular TXNRD activity [19]: equal or greater potency compared to that of auranofin |
| COc1cccc(S(=O)(=O)c2ccc(Cl)cc2)n1 [TRi-62] |  |  |  |  |  |  |  |  |  |  |  |  |  |  |  |  | cytotoxicity towards FaDu cells [21]: loss of cytotoxicity |
| CC(=O)OC[C@H]1O[C@@H]([S-])[C@H](OC(C)=O)[C@@H](OC(C)=O)[C@@H]1OC(C)=O.CCP(CC)CC.[Au+] [auranofin, reference compound] | increased cellular H2O2 production | similarly cytotoxic towards these two cell types | minimally affected | did not activate JNK and p38 phosphorylation as robustly | no apparent resistance | over 1000 fold | not with TRi-2 or auranofin | impaired tumor growth | significantly smaller compared to the vehicle controls | only displayed lower potency against the CDD841 cells | enhanced the cytotoxicity | deteriorated ATP-coupled respiration | no signs of overt toxicity or changes in mouse weight | decreased tumor growth compared to vehicle controls within four days | rather rapid metabolism | lowered GSH | SecTRAP formation (NADPH-dependent redox cycling with juglone) [4]: maintained substantial NADPH-dependent redox cycling with juglone; mode of TXNRD1 inhibition [6]: irreversibly inhibit TXNRD1 in an NADPH-dependent manner; cytotoxicity in colony-forming assay [22]: more cytotoxic than TRi-1; TXNRD1 versus TXNRD2 inhibition profile [8]: pan-TXNRD inhibitor; GPX1 inhibition ([9]; preincubated with GPX1 in the absence of GSH, high concentrations): moderate inhibition; survival during observation [12, 25]: two mice in the auranofin group had to be sacrificed due to poor health; maximal respiratory capacity [15]: impaired maximal respiratory capacity; cytotoxic potency, side-by-side comparison [23]: on average more potent than TRi-1; GI50 [24]: 760 nM |
